Assay outcomes: PubChem BioAssay, several laboratories
An excerpt weighted towards active compounds, which were near 1.6% of everything screened.
PPC-1+TRAIL kill = kills PPC-1 cancer cells in the presence of TRAIL. actives 0.41% (n = 220,000). cell killing (% activity), % at 4 µM or 5 µM. PPC-1 cells + TRAIL, ATPLite viability luminescence. AID 1443;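 active means cell killing above 50% in the first pass at 4 µM, then a duplicate retest at 5 µM averaging 50% or more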
FLuc inhib CS = inhibits firefly luciferase, flagging false hits in luciferase inhibition screens; P08659; ATPLite firefly luciferase biochemical luminescence, 10 min; inhibition, % at 10 µM; actives 1.5% (n = 200,000);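 active means inhibition above about 50% when tested at 10 µM, limit read from the data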
Target sequence (P08659 whole entry, looked up): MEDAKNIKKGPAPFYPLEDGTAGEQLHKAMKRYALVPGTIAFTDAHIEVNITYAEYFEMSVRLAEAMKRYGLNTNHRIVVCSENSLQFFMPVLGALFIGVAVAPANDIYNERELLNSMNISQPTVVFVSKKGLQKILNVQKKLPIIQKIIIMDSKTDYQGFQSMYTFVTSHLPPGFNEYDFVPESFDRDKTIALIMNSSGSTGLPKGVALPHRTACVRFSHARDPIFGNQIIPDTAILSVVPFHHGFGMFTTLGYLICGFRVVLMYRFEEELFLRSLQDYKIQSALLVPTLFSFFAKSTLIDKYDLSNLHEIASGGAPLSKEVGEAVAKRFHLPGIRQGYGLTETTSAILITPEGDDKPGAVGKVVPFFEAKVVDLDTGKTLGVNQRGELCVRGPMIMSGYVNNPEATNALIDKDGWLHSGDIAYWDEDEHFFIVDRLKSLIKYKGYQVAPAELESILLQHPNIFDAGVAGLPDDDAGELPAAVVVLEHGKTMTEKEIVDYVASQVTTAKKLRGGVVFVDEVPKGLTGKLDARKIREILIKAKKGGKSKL
Platelet DG rel = modulates dense granule release in human platelets. actives 0.22% (n = 300,000). AID 1663. inhibition, %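 (compounds screened at 7.5 µM in platelet-rich plasma)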. human platelet-rich plasma, SFLLRN dense granule ATP release, luminescence;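 active means mean replicate score, as percent of positive control, at or above 50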
C8 TRAIL sens = sensitizes caspase-8 expressing cells to TRAIL; NB7+C8 cells + TRAIL, ATPlite viability luminescence; inhibition (viability loss, TRAIL sensitization), % at 10 µM; actives 1% (n = 360,000); AID 624354;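 active means compounds causing at least 50% loss of cell viability in the single-dose screen, relative to plate controls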
FLuc act counter = affects firefly luciferase, flagging false hits in luciferase stimulation screens. 200,000 tested, under 10 active. P08659. activation factor at 10 µM. ATPlite luciferase biochemical, luminescence, 10 min; 0 = ATP-free wells, 1 = DMSO control. AID 1027;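 active means luciferase activation factor, scaled between plate controls, of at least 2 with compound at 10 µM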
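assay system = Luciferase/luciferin detection reagent, cell-free biochemical luciferase assay | also added = ATP substrate | times = 10 min post-reagent at room temperature | measured by = luminescence from luciferase reaction | measure = luciferase activation, seen as luminescence increase over controls | benchmarks = low control with PBS replacing ATP, high control enzyme plus ATP without compound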
Numbers stand for hits; n = inactive; x = no result given; ! = repeats disagree.

SMILES | PPC-1+TRAIL kill | FLuc inhib CS | Platelet DG rel | C8 TRAIL sens | FLuc act counter
Nc1nc2ccccc2n1C(=O)c1cccs1 | n | 69 | n | n | n
O=C1CNC(=S)N1c1nc(-c2ccccc2)cs1 | n | n | n | n | n
CNC(=O)c1cc2c(ccc3ccccc32)o1 | n | n | n | n | n
Cc1ccc(NC(=O)c2ccc(OCC3CCCO3)cc2)cc1 (stereo not drawn) | n | 52.6 | n | n | n
Cc1ccc(S(=O)(=O)C[C@@H]2OC[C@H](Cc3ccccc3)N2S(=O)(=O)c2ccc(C)cc2)cc1 | x | x | x | n | x
Cc1ccc(C2=NNC(C(O)C(O)C(O)C(C)O)S2)cc1 (stereo not drawn) | n | n | n | n | n
CCOC(=O)c1cn2nc(N3CCCC3)ccc2n1 | n | x | n | n | x
COc1ccc(/C(N)=N/OC(=O)c2cccc([N+](=O)[O-])c2C)cc1 | n | n | n | 65 | n
N#Cc1ccccc1COC(=O)c1cc(S(=O)(=O)N2CCOCC2)ccc1F | x | x | x | n | x
COc1ccc(C(=O)NCCC2=CCCCC2)cc1 | n | 50 | n | n | n
CNc1nc(N/N=C/c2cc([N+](=O)[O-])ccc2F)nc(Nc2ccccc2)n1 | x | x | x | 58 | x
O=C(/C=C/c1ccco1)Nc1ccc2c(c1)OCO2 | n | 66 | n | n | n
Cc1cc(C(=O)NCC(C)C)c2ccccc2n1 | n | 60 | n | n | n
Cc1ccc(C2CC2c2n[nH]c(=S)n2-c2ccc(Cl)cc2)cc1 (stereo not drawn) | n | n | n | 71.9 | n
CC(C)NC(=O)N1Cc2cc(C(=O)NC3CCCC3)nc(-c3cccc(-c4cccnc4)c3)c2[C@@H]1CCO | x | x | x | n | x
O=C(Cn1cnc2c(cnn2-c2ccc(F)cc2)c1=O)OCc1ccccc1 | n | n | 52.6 | n | n
O=C(Nc1cccc(NC(=O)c2cccnc2Cl)c1)c1ccco1 | n | n | 112 | n | n
COc1ccc(-c2cnc(C(O)c3ccc(OC)c(F)c3)[nH]2)cc1 (stereo not drawn) | x | x | x | n | x
CCCCNC(=O)C[C@@H]1C[C@@]2(C(=O)OCC)CCCC=C2N(CCC2=CCCCC2)C1=O | x | x | x | n | x
CCOc1ccc(OCC)c(NC(=O)C2CCN(c3nn4c(=O)cc(C)nc4s3)CC2)c1 | n | n | n | 67 | n
COc1cc(F)ccc1-c1csc(C(NC(C)=O)c2cccc(F)c2)n1 (stereo not drawn) | x | x | x | n | x
CC1(C(=O)Nc2cccc(NS(C)(=O)=O)c2)CCN1Cc1ccccc1OC(F)F (stereo not drawn) | x | x | x | n | x
CC(C)(C)c1ccc(-c2noc(CCC(=O)Nc3cccnc3)n2)cc1 | x | x | n | 50.1 | x
C[C@@H]1CCCCO[C@H](CN(C)C(=O)Cc2ccccc2)[C@H](C)CN([C@@H](C)CO)C(=O)c2cc(NC(=O)Nc3ccc(F)cc3)ccc2O1 | x | x | x | n | x
Cc1ccc(NC(=O)c2nc[nH]c2C(=O)NCc2ccccc2)cc1 | x | x | x | n | x
SMILES | PPC-1+TRAIL kill | FLuc inhib CS | Platelet DG rel | C8 TRAIL sens | FLuc act counter
CS(=O)(=O)Nc1cccc(-c2ccc3nncn3c2)c1 | x | x | x | n | x
Cc1nc(-c2cccc(NC(=O)c3cccs3)c2)cs1 | n | n | n | n | n
CC(=O)Nc1ccc2nc(NC(=O)c3cccs3)sc2c1 | n | x | 86.3 | n | x
CN(C)C(=O)CCc1nc(-c2ccc(C(C)(C)C)cc2)no1 | n | 52.1 | n | n | n
COc1ccccc1OCCNC(=O)c1ccc2c(c1)OCCO2 | x | x | n | 52 | x
COC(=O)[C@@]12C[C@@H](CC(=O)N3CCSCC3)C(=O)N(Cc3cccc4ccccc34)C1=CCC(C)(C)C2 | x | x | x | n | x
Cc1cc(C(=O)CSc2nnc(N)s2)c(C)n1Cc1ccco1 | n | 80 | n | n | n
O=C1c2ccccc2C2=Nc3ccccc3SC(c3cccc(F)c3)C12 (stereo not drawn) | n | n | n | n | n
C(=N\n1cnnc1)/c1ccc(N2CCOCC2)cc1 | n | n | n | n | n
O=c1c2[nH]c3ccc(F)cc3c2ncn1C1CCCCC1 | n | n | n | 51 | n
O=[N+]([O-])c1ccc(N2CCN(Cc3ccccc3)CC2)c2c1no[n+]2[O-] | x | x | x | 94 | x
COC(=O)C[C@H]1C=C[C@@H](NS(=O)(=O)c2ccccc2)[C@@H](CO)O1 | x | x | x | n | x
CCc1ccc2nc(N(CCCN(C)C)C(=O)c3ccc(S(=O)(=O)N4CCCc5ccccc54)cc3)sc2c1 | x | x | n | 67.5 | x
CC1OC(CC(=O)O)CC2=C1C(=O)c1c(O)cccc1C2=O (stereo not drawn) | x | x | x | 92 | x
CCCCCc1cc(=O)oc2c(C(CCN3CCCC3)c3cc(OC)c(OC)c(OC)c3)c(OC)cc(OC)c12 (stereo not drawn) | n | x | n | 53 | x
Cc1ccc(C2=NC(=O)/C(=C/c3cc(O)c(O)c(Br)c3)S2)cc1 | n | 50.4 | x | n | n
O=C(NC1CCCC1)C(c1ccco1)N1CCN(c2c(Cl)cncc2Cl)CC1 (stereo not drawn) | x | x | x | n | x
CC(=O)Nc1cccc(-c2csc(Nc3ncccn3)n2)c1 | n | n | n | x | n
